The values below come from ChEMBL document CHEMBL5230171, “Expanding the structure-activity relationships of alkynyl diphenylurea scaffold as promising antibacterial agents” (RSC Med Chem, 2023).

SMILES strings stand for the structures. Values after ≈ are worked out from the molar mass of the structure shown. Active and inactive are the calls of the source. The calls are words filed in the database; no cut-off is given here.

Series [1] relates to Staphylococcus aureus. Kind of series: Antibacterial activity against methicillin resistant Staphylococcus aureus 385 assessed as inhibition of bacterial growth incubated for 18 to 20 hrs by CLSI protocol based broth microdilution method. It counts as functional. As to conditions: time 18-20 hrs. In short, it runs like this: (§1)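 Broth microdilution against staphylococcal clinical isolates. Each strain was prepared as a 0.5 McFarland suspension and diluted in cation-adjusted Mueller Hinton broth to ~5 × 10^5 CFU mL−1. Serial dilutions of test agents in DMSO stock were incubated with the bacteria, and the MIC was recorded.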

Series [2] has as its system Staphylococcus aureus. Kind of series: Antibacterial activity against methicillin sensitive Staphylococcus aureus 6538 assessed as inhibition of bacterial growth incubated for 18 to 20 hrs by CLSI protocol based broth microdilution method. In kind it is functional. Conditions: time 18-20 hrs. An outline of the steps: as §1
(Dilution methods test growth across graded concentrations, often in twofold steps.)

In series [3] the test system is Vero. Kind of series: Cytotoxicity against African green monkey Vero cells assessed as reduction in cell viability at 64 ug/ml incubated for 24 hrs by MTS assay. It counts as toxicity, cell-based. As to conditions: chlorocebus sabaeus, dose 64 µg/ml. In short, it runs like this:
(§2)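 Vero or HaCaT cells were exposed to 32, 64 and 128 μg mL−1 compound in triplicate for 24 h at 37 °C, 5% CO2, with a DMSO control. MTS was then added for 4 h and OD490 read. Analysis used two-way ANOVA with Dunnett's post hoc test (p < 0.05).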
(Formazan colour is commonly taken as a measure of viable cells.)

Series [4] deals with Staphylococcus aureus. The experiment in a line: Antibacterial activity against methicillin resistant Staphylococcus aureus 386 assessed as inhibition of bacterial growth incubated for 18 to 20 hrs by CLSI protocol based broth microdilution method. It counts as functional. Conditions: time 18-20 hrs. In short, it runs like this: as §1
The subject of series [5] is Staphylococcus aureus. The experiment in a line: Antibacterial activity against methicillin resistant Staphylococcus aureus 386 assessed as inhibition of bacterial growth at 0.5 ug/ml incubated for 18 to 20 hrs by CLSI protocol based broth microdilution method. It counts as functional, organism-based. As to conditions: dose 0.5 µg/ml, time 18-20 hrs.
Series [6] has as its system Staphylococcus aureus. Kind of series: Antibacterial activity against methicillin resistant Staphylococcus aureus 385 assessed as inhibition of bacterial growth at 0.5 ug/ml incubated for 18 to 20 hrs by CLSI protocol based broth microdilution method. In kind it is functional, organism-based. As to conditions: dose 0.5 µg/ml, time 18-20 hrs.
For series [7], the system named is Staphylococcus aureus. The experiment in a line: Antibacterial activity against methicillin sensitive Staphylococcus aureus 107 assessed as inhibition of bacterial growth incubated for 18 to 20 hrs by CLSI protocol based broth microdilution method. It counts as functional. As to conditions: time 18-20 hrs. An outline of the steps:
as §1

The test system of series [8] is Staphylococcus aureus. Kind of series: Antibacterial activity against methicillin resistant Staphylococcus aureus 384 assessed as inhibition of bacterial growth at 0.5 ug/ml incubated for 18 to 20 hrs by CLSI protocol based broth microdilution method. As to conditions: dose 0.5 µg/ml, time 18-20 hrs. In kind it is functional, organism-based.
Series [9] has as its system Streptococcus mutans. The experiment in a line: Antibacterial activity against Streptococcus mutans 25175 assessed as inhibition of bacterial growth incubated for 18 to 20 hrs by CLSI protocol based broth microdilution method. In kind it is functional. As to conditions: time 18-20 hrs. An outline of the steps: (§3)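 Streptococci were diluted from a 0.5 McFarland suspension in cation-adjusted Mueller Hinton broth with 5% lysed horse blood. They were incubated with serial dilutions of test agent in broth microdilution, and the MIC was recorded.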

In series [10] the test system is Staphylococcus aureus. Kind of series: Antibacterial activity against methicillin resistant Staphylococcus aureus 119 assessed as inhibition of bacterial growth at 0.5 ug/ml incubated for 18 to 20 hrs by CLSI protocol based broth microdilution method. As to conditions: dose 0.5 µg/ml, time 18-20 hrs. It counts as functional, organism-based.
Series [11] has as its system Staphylococcus aureus. The experiment in a line: Antibacterial activity against vancomycin resistant Staphylococcus aureus 10 assessed as inhibition of bacterial growth incubated for 18 to 20 hrs by CLSI protocol based broth microdilution method. In kind it is functional. Conditions: time 18-20 hrs. In short, it runs like this: as §1
In series [12] the test system is Staphylococcus aureus. Kind of series: Antibacterial activity against methicillin resistant Staphylococcus aureus 119 assessed as inhibition of bacterial growth incubated for 18 to 20 hrs by CLSI protocol based broth microdilution method. In kind it is functional. Conditions: time 18-20 hrs. An outline of the steps: as §1
The test system of series [13] is Streptococcus pneumoniae. Kind of series: Antibacterial activity against Streptococcus pneumoniae 700677 assessed as inhibition of bacterial growth incubated for 18 to 20 hrs by CLSI protocol based broth microdilution method. In kind it is functional. As to conditions: time 18-20 hrs. An outline of the steps:
as §3

The test system of series [14] is Staphylococcus aureus. The experiment in a line: Antibacterial activity against vancomycin resistant Staphylococcus aureus 9 assessed as inhibition of bacterial growth incubated for 18 to 20 hrs by CLSI protocol based broth microdilution method. It counts as functional. As to conditions: time 18-20 hrs. In short, it runs like this: as §1
Series [15] deals with Enterococcus faecium. The experiment in a line: Antibacterial activity against Enterococcus faecium 700221 assessed as inhibition of bacterial growth incubated for 18 to 20 hrs by CLSI protocol based broth microdilution method. It counts as functional. As to conditions: time 18-20 hrs. In short, it runs like this: (§4)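 Enterococci and L. monocytogenes were diluted from a 0.5 McFarland suspension in TSB. They were incubated with serial dilutions of test agent in broth microdilution, and the MIC was recorded.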

Series [16] relates to Staphylococcus aureus. Kind of series: Antibacterial activity against vancomycin resistant Staphylococcus aureus 12 assessed as inhibition of bacterial growth at 0.5 ug/ml incubated for 18 to 20 hrs by CLSI protocol based broth microdilution method. It counts as functional, organism-based. As to conditions: dose 0.5 µg/ml, time 18-20 hrs.
In series [17] the test system is Staphylococcus aureus. The experiment in a line: Antibacterial activity against methicillin resistant Staphylococcus aureus NRS384 USA300 assessed as inhibition of bacterial growth incubated for 18 to 20 hrs by CLSI protocol based broth microdilution method. In kind it is functional. Conditions: time 18-20 hrs, read-out: MIC. In short, it runs like this: as §1

The subject of series [18] is Staphylococcus aureus. The experiment in a line: Antibacterial activity against methicillin sensitive Staphylococcus aureus 6538 assessed as inhibition of bacterial growth at 0.5 ug/ml incubated for 18 to 20 hrs by CLSI protocol based broth microdilution method. As to conditions: dose 0.5 µg/ml, time 18-20 hrs. It counts as functional, organism-based. In short, it runs like this: (§5)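 Staphylococcal and E. coli strains were diluted from a 0.5 McFarland suspension in cation-adjusted Mueller Hinton broth to ~5 × 10^5 CFU mL−1. They were incubated with serial dilutions of test agent in broth microdilution, and the MIC was recorded.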

The subject of series [19] is Streptococcus pyogenes. Kind of series: Antibacterial activity against Streptococcus pyogenes MGAS 1882 assessed as inhibition of bacterial growth incubated for 18 to 20 hrs by CLSI protocol based broth microdilution method. It counts as functional. As to conditions: time 18-20 hrs. An outline of the steps: as §3
For series [20], the system named is Staphylococcus aureus. The experiment in a line: Antibacterial activity against methicillin resistant Staphylococcus aureus 123 assessed as inhibition of bacterial growth at 0.5 ug/ml incubated for 18 to 20 hrs by CLSI protocol based broth microdilution method. Conditions: dose 0.5 µg/ml, time 18-20 hrs. It counts as functional, organism-based.
Series [21] deals with Streptococcus pneumoniae. The experiment in a line: Antibacterial activity against Streptococcus pneumoniae 51916 assessed as inhibition of bacterial growth incubated for 18 to 20 hrs by CLSI protocol based broth microdilution method. It counts as functional. Conditions: time 18-20 hrs. In short, it runs like this: as §3
Series [22] relates to Enterococcus faecalis. Kind of series: Antibacterial activity against Enterococcus faecalis 51299 assessed as inhibition of bacterial growth incubated for 18 to 20 hrs by CLSI protocol based broth microdilution method. In kind it is functional. As to conditions: time 18-20 hrs. In short, it runs like this: as §4
Series [23] relates to Streptococcus pyogenes. The experiment in a line: Antibacterial activity against Streptococcus pyogenes MGAS 9882 assessed as inhibition of bacterial growth incubated for 18 to 20 hrs by CLSI protocol based broth microdilution method. In kind it is functional. As to conditions: time 18-20 hrs. An outline of the steps: as §3
Series [24] has as its system Staphylococcus aureus. Kind of series: Antibacterial activity against vancomycin resistant Staphylococcus aureus 10 assessed as inhibition of bacterial growth at 0.5 ug/ml incubated for 18 to 20 hrs by CLSI protocol based broth microdilution method. It counts as functional, organism-based. Conditions: dose 0.5 µg/ml, time 18-20 hrs.
The test system of series [25] is Staphylococcus aureus. Kind of series: Antibacterial activity against methicillin resistant Staphylococcus aureus 384 assessed as inhibition of bacterial growth incubated for 18 to 20 hrs by CLSI protocol based broth microdilution method. It counts as functional. Conditions: time 18-20 hrs. In short, it runs like this: as §1
Series [26] concerns Staphylococcus epidermidis. Kind of series: Antibacterial activity against Staphylococcus epidermidis 101 assessed as inhibition of bacterial growth incubated for 18 to 20 hrs by CLSI protocol based broth microdilution method. Conditions: time 18-20 hrs. In kind it is functional. An outline of the steps: as §5
The subject of series [27] is Staphylococcus aureus. Kind of series: Antibacterial activity against vancomycin resistant Staphylococcus aureus 9 assessed as inhibition of bacterial growth at 0.5 ug/ml incubated for 18 to 20 hrs by CLSI protocol based broth microdilution method. In kind it is functional, organism-based. Conditions: dose 0.5 µg/ml, time 18-20 hrs.
Series [28] has as its system Staphylococcus aureus. Kind of series: Antibacterial activity against methicillin resistant Staphylococcus aureus 123 assessed as inhibition of bacterial growth incubated for 18 to 20 hrs by CLSI protocol based broth microdilution method. In kind it is functional. As to conditions: time 18-20 hrs. In short, it runs like this: as §1
Series [29] relates to Staphylococcus aureus. Kind of series: Antibacterial activity against vancomycin resistant Staphylococcus aureus 12 assessed as inhibition of bacterial growth incubated for 18 to 20 hrs by CLSI protocol based broth microdilution method. In kind it is functional. As to conditions: time 18-20 hrs. An outline of the steps: as §1
In series [30] the test system is Staphylococcus aureus. The experiment in a line: Antibacterial activity against methicillin sensitive Staphylococcus aureus 107 assessed as inhibition of bacterial growth at 0.5 ug/ml incubated for 18 to 20 hrs by CLSI protocol based broth microdilution method. In kind it is functional, organism-based. Conditions: dose 0.5 µg/ml, time 18-20 hrs. In short, it runs like this: as §5

The test system of series [31] is Listeria monocytogenes. The experiment in a line: Antibacterial activity against Listeria monocytogenes 19111 assessed as inhibition of bacterial growth incubated for 18 to 20 hrs by CLSI protocol based broth microdilution method. In kind it is functional. As to conditions: time 18-20 hrs. An outline of the steps:
as §4

The nature of series [32]: Cytotoxicity against human HaCaT cells assessed as tolerance by measuring cell viability at 64 ug/ml incubated for 24 hrs by MTS assay relative to control. It counts as toxicity, cell-based. As to conditions: at 64 µg/mL, read-out: Activity. An outline of the steps:
as §2

The MIC is the lowest concentration that inhibits growth of the organism. As for `C/C(=N\NC(=N)N)c1ccc(NC(=O)Nc2ccc(C#CCC(C)C)cc2)cc1`, the MIC in series [1], in series [2], in series [4], in series [7], in [9] and in [11] was 0.5 µg/mL (≈ 1.28 µM) each time. Further, the MIC in series [12], in series [13], in [14], in series [15], in series [17] and in [19] was 0.5 µg/mL (≈ 1.28 µM) in each case. Besides, the MIC in series [21], in [22], in series [23], in [25], in series [26] and in [28] was 0.5 µg/mL (≈ 1.28 µM) each time. Further, the MIC in series [29] and in series [31] was 0.5 µg/mL (≈ 1.28 µM) throughout. Also, the Activity entry in series [3] is on record as “Non-Toxic”. Also, the result in series [5], in series [6], in series [8], in [10], in series [16] and in series [18] was Active. Also, the outcome in [20], in series [24], in series [27] and in series [30] was Active.

Take `CCCC#Cc1ccc(NC(=O)Nc2ccc(/C(C)=N/NC(=N)N)cc2)cc1`: the MIC in series [17] came to 0.5 µg/mL (≈ 1.33 µM).

For `C/C(=N\NC(=N)N)c1ccc(NC(=O)Nc2ccc(C#CC(C)(C)C)cc2)cc1`, the outcome in series [5], in series [6], in series [8], in [10], in series [16] and in [18] was Active. Besides, the result in [20], in series [24], in series [27] and in series [30] was Active. Moreover, the MIC in [17] is 0.5 µg/mL (≈ 1.28 µM).

As to `CCCCCCC#Cc1ccc(NC(=O)Nc2ccc(/C(C)=N/NC(=N)N)cc2)cc1`, in [3], the Activity entry is reported as “Non-Toxic”. Further, the result in series [5], in series [6], in series [8], in series [10], in series [16] and in series [18] was Active. The result in [20], in series [24], in [27] and in series [30] was Active. The MIC in [17] was determined as 0.5 µg/mL (≈ 1.19 µM). In addition, in series [32], the viability at 24 h, 64 ug/ml was found to be 100%.

On to `CCCCCC#Cc1ccc(NC(=O)Nc2ccc(/C(C)=N/NC(=N)N)cc2)cc1`, for which the Activity result in series [3] was “Non-Toxic”. For the same compound, the outcome in series [5], in [6], in [8], in series [10], in [16] and in series [18] was Active. In addition, the result in series [20], in [24], in series [27] and in series [30] was Active. In addition, the MIC in [17] came out at 0.5 µg/mL (≈ 1.24 µM). Also, the viability at 24 h, 64 ug/ml in series [32] was 100%.
